Results reported in PubChem BioAssay.
The source made the active and inactive calls.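 How the source made its calls, unless noted: active means Her2 level under about 52% in both replicate screens, with viability over 70% of control (limit read from the data); inconclusive means Her2 under the limit in one screen only, or viability under 70%; inactive means Her2 level above the set limit.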

What was measured:
[1] = reducers of endogenous Her2 protein level, primary screen, SKBR3 breast tumor cells, AlphaScreen, ATP viability (AID 461); details: 18-24 h, measured here: SKBR3 viability, ATP luminescence, at 10 µM;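 on Her2 level: lower value means less Her2 protein in the cells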;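 on viability: percent of carrier control wells set as 100% viability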
[2] = biological target: Receptor tyrosine-protein kinase erbB-2 (Homo sapiens) (UniProt P04626); test: as above; details: 18-24 h, at 10 µM, stronger effect = lower value
[3] = SK-BR-3 cell growth inhibitors, pilot screen, 24 h, human (AID 572;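 active means viability at or below 10% of carrier control in both of two separate runs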;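 further: compound exposure lasted between 18 and 24 h rather than exactly 24 h; 100% = carrier-treated control wells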); details: SK-BR-3 viability, CellTiter-Glo luminescence, at 10 µM, stronger effect = lower value
[4] = HUVEC growth inhibition – cell-based, human, primary screen (AID 575;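 active means viability at or below 30% in both replicate assays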;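 further: 100% = median of untreated cell wells with 0.1% DMSO on each plate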); details: HUVEC proliferation, CellTiter-Glo luminescence, 72 h; at 10 µM; stronger effect = lower value
How it was run: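 Timing: 72 h treatment at 37 °C; material: HUVEC primary cells; technique: CellTiter-Glo luminescence measuring cellular ATP; controls: vehicle and MePR control wells; measure: percent of median DMSO-control luminescence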

[5] = reversal of MRP1-mediated doxorubicin resistance, pilot screen, H69AR cells, doxorubicin co-treatment (AID 601;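 active means viability loss from added drug above about 55%, and viability with drug at most 40%, in both replicates, limit read from the data, passing the limit was not always enough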); details: CellTiter-Glo, 72 h, at 10 µM; for differential viability (reversal): stronger effect = higher value
[6] = 384-well plate pilot, post-Golgi transport modulator project, inhibition of yeast transport mutant growth (AID 636; in the data active means inhibition above about 31%); details: absorbance 615 nm, about 18 h, stronger effect = higher value
[7] = growth suppression of yeast trafficking mutant, preliminary HTS, modulators of trafficking downstream of Golgi apparatus project, 1536-format plate, OD 615 nm (AID 637; in the data active means inhibition above about 30%); details: yeast transport mutant growth, absorbance 615 nm, 18 h; stronger effect = higher value
[8] = growth inhibitors of H69AR lung tumor, primary screen, human, duplicate replicates (AID 580;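 active means viability at or under a set limit in both replicates, limit being median viability minus 3 SD, cut at about 48% in these data, passing the limit was not always enough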;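 further: 100% = mean luminescence of untreated wells and 0% = no signal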); details: H69AR lung tumor cells viability, ATP luminescence, 72 h; at 10 µM; stronger effect = lower value
[9] = H69AR cells + 2 uM doxorubicin, measured here: viability with 2 uM doxorubicin, stronger effect = lower value
[10] = H69AR cells, compound alone cytotoxicity

Receptor tyrosine-protein kinase erbB-2 (Homo sapiens), sequence (P04626 whole entry, looked up): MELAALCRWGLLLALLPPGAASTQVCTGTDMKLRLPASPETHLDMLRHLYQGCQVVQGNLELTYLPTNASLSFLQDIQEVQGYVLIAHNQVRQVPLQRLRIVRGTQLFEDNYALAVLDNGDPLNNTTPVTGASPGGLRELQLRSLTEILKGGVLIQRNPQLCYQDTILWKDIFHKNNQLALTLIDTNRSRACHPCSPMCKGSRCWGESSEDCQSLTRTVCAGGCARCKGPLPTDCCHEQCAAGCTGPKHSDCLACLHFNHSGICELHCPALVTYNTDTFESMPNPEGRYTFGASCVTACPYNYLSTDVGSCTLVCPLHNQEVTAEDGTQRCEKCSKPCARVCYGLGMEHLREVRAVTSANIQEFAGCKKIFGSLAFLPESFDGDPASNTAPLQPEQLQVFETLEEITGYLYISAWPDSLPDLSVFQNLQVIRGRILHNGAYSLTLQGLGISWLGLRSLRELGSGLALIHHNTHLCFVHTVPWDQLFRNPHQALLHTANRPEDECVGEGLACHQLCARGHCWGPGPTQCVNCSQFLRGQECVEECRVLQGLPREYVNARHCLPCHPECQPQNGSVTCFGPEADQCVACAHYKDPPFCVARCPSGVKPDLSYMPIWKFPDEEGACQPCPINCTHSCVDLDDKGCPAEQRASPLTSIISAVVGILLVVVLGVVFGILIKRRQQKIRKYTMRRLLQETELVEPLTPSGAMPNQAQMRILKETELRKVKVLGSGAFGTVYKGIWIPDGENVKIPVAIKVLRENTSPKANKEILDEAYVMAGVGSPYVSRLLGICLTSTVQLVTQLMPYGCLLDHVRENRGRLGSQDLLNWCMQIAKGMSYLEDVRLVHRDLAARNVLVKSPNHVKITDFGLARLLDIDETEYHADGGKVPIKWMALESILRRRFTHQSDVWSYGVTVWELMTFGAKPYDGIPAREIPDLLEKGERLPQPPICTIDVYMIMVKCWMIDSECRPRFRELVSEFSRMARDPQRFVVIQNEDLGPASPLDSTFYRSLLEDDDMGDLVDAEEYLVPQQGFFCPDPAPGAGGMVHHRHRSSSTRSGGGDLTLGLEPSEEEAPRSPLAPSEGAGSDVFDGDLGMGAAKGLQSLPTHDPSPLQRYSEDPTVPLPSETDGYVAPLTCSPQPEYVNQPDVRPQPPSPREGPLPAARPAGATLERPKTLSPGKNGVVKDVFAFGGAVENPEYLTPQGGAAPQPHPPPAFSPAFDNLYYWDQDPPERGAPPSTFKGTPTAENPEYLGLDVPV

SMILES	viability [1] [%]	Her2 level [2]	viability [3]	viability [4]	differential viability (reversal) ([5]; H69AR cells + 2 uM doxorubicin)	viability [5, 9] [%]	viability [5, 10] [%]	inhibition [6]	inhibition [7]	viability [8]
CC(C)(C)n1nnnc1C(c1ccccc1)N1CCc2ccccc2C1 (centres undefined)	107	82% (inactive)	107% (inactive)	42% (inactive)	5.93% (inactive)	43.4	49.3	-7.26% (inactive)	-2.7% (inactive)	
CCCc1cc(-c2n[nH]c(C)c2-c2ccc(C(=O)OCC)o2)c(O)cc1O	78	72% (inactive)	78% (inactive)	39.4% (inactive)	-10.2% (inactive)	38.2	28	-4.74% (inactive)	1.45% (inactive)	
CC1=C(C(=O)OC2CCCCC2)C(c2ccc(C)o2)C2=C(CC(C)(C)CC2=O)N1 (centres undefined)	77.5	83% (inactive)	77.5% (inactive)	50.5% (inactive)	13.1% (inactive)	37.4	50.5	0.38% (inactive)	-7.83% (inactive)	
Cc1ccccc1OCCCN1C(=O)C(=O)c2cccc(C)c21	106	72% (inactive)	106% (inactive)	77.7% (inactive)	-16.4% (inactive)	49.4	33	2.56% (inactive)	-1.33% (inactive)	
CCOC(=O)c1c(C)oc2c1c(C(c1ccncc1)N1CCOCC1)c(O)c1ccccc12 (centres undefined)	104	85% (inactive)	104% (inactive)	9.39% (active)	-5.27% (inactive)	6.38	1.11	-0.13% (inactive)	-3.49% (inactive)	
CCn1c2ccccc2c2cc(NC(=O)Cc3ccc(S(=O)(=O)N4CCOCC4)s3)ccc21	83	76.5% (inactive)	83% (inactive)	9.02% (active)	-10.1% (inactive)	60.2	50.1	-1.84% (inactive)	-2.73% (inactive)	
Oc1ccccc1-c1cc(C(F)(F)C(F)F)[nH]n1	97	93% (inactive)	97% (inactive)		11.3% (inactive)	87.1	98.3	-2.69% (inactive)	2.83% (inactive)	98.3% (inactive)
CCOC(=O)c1cnn(-c2ncnc3c2cnn3Cc2ccccc2)c1N	99.5	84.5% (inactive)	99.5% (inactive)		-14.3% (inactive)	31.5	17.2	-5.33% (inactive)	-2.58% (inactive)	17.2% (active)
COc1ccc(OCC(=O)N2CCN(C(=O)COc3ccc(Br)cc3)CC2)cc1	84.5	95.5% (inactive)	84.5% (inactive)	81.3% (inactive)	7.19% (inactive)	40.4	47.6	-2.67% (inactive)	3.71% (inactive)	
COc1ccc(CNc2oc(COc3ccccc3Cl)nc2C#N)cc1	84	68.5% (inactive)	84% (inactive)		-4.78% (inactive)	92.1	87.3	0.26% (inactive)	14.1% (inactive)	87.3% (inactive)
Cc1ccc(O)c(-c2cc3ccccc3[nH]2)c1	105	87% (inactive)	105% (inactive)		11.1% (inactive)	59.2	70.2	-8.92% (inactive)	0.33% (inactive)	70.2% (inactive)
CCOC(=O)C1=C(N)c2ccccc2CC1C(C)C (centres undefined)	85.5	78% (inactive)	85.5% (inactive)		-4.15% (inactive)	76.1	72	-5.34% (inactive)	-1.9% (inactive)	72% (inactive)
CC(C)Cn1c(N)c(C(=O)NCc2cccs2)c2nc3ccccc3nc21	77	101% (inactive)	77% (inactive)		-5.04% (inactive)	17.1	12	24.3% (inactive)	12.1% (inactive)	12% (active)
COc1cc(C(=O)Nc2nc(-c3cccs3)cs2)cc(OC)c1OC	86	82% (inactive)	86% (inactive)		-14.2% (inactive)	37.2	22.9	1.51% (inactive)	23.6% (inactive)	22.9% (active)
CCCCCCc1ccc(-c2ncc(N)cn2)cc1	97	90.5% (inactive)	97% (inactive)	7.73% (active)	-5.17% (inactive)	61.9	56.7	-1.47% (inactive)	0.32% (inactive)	
CN1CC=C2C(C#N)=C(N)C(C#N)(C#N)[C@H](c3cccc(Cl)c3)C2C1 (some centres undefined)	94	73.5% (inactive)	94% (inactive)	83% (inactive)	32.6% (inactive)	22.1	54.7	-4.27% (inactive)	-1.9% (inactive)	
COc1cccc(C(=O)Nc2c(C(N)=O)oc3ccccc23)c1	86.5	69% (inactive)	86.5% (inactive)	65.9% (inactive)	-13.6% (inactive)	62.4	48.7	-5.33% (inactive)	3% (inactive)	
CN1CCc2nc(SCCOc3ccccc3)c(C#N)cc2C1	150	25% (active)	150% (inactive)		-13.7% (inactive)	98.5	84.8	-1.69% (inactive)	0.67% (inactive)	84.8% (inactive)
Cc1ccc(C)c(-c2nc3ccc(N)cc3[nH]2)c1	122	101% (inactive)	122% (inactive)	68.3% (inactive)	-15.6% (inactive)	68.3	52.8	-6.35% (inactive)	5.67% (inactive)	
CN(C)CC(O)COc1ccc(-c2ccc(C#N)cc2)cc1 (centres undefined)	79.5	109% (inactive)	79.5% (inactive)		14.3% (inactive)	81.8	96	0.27% (inactive)	-6.61% (inactive)	96% (inactive)
COc1ccc(CC(=O)NCc2cccs2)cc1	90	103% (inactive)	90% (inactive)	60.6% (inactive)	-17.3% (inactive)	77.9	60.5	-4% (inactive)	-8.03% (inactive)	
CCOC(=O)c1cnc(-n2nc(C)cc2C)nc1Nc1ccc(N(C)C)cc1	102	75.5% (inactive)	102% (inactive)		11.6% (inactive)	26.3	37.9	-6.05% (inactive)	-1.13% (inactive)	37.9% (active)
CC(=O)c1ccccc1Oc1nc(CN2CCOCC2)nc2scc(-c3cccs3)c12	87.5	79% (inactive)	87.5% (inactive)	73.3% (inactive)	32.8% (inactive)	17.1	49.9	-8.24% (inactive)	2.46% (inactive)	
CO[C@H]1C=CO[C@@]2(C)Oc3c(C)c(O)c4c(O)c(c(C=NN5CCN(C)CC5)c(O)c4c3C2=O)NC(=O)C(C)=CC=C[C@H](C)[C@H](O)[C@@H](C)[C@@H](O)[C@@H](C)[C@H](OC(C)=O)[C@@H]1C	90.5	85.5% (inactive)	90.5% (inactive)		1.53% (inactive)	87.3	88.9			88.9% (inactive)
O=C(O)CCc1cc(I)c(Oc2ccc(O)c(I)c2)c(I)c1	104	76.5% (inactive)	104% (inactive)		3.29% (inactive)	98.8	102			102% (inactive)
Cc1ccc(S(=O)(=O)N2CCOCC2)cc1C(=O)Nc1ccc(-c2cn3ccsc3n2)cc1	80	80.5% (inactive)	80% (inactive)	58.7% (inactive)	-0.105% (inactive)	70.8	70.7	-2.63% (inactive)	-2.86% (inactive)	
Cc1ccc2c(c1)-c1c(cnn1CC(=O)Nc1ccccc1N1CCN(C)CC1)CO2	93.5	84% (inactive)	93.5% (inactive)		4.26% (inactive)	80.9	85.2	-1.2% (inactive)	-3.28% (inactive)	85.2% (inactive)
